Results on four compounds are retold here after ChEMBL document CHEMBL4038305, “Benzoxaborole Antimalarial Agents. Part 5. Lead Optimization of Novel Amide Pyrazinyloxy Benzoxaboroles and Identification of a Preclinical Candidate” (J Med Chem, 2017).

Data set [1] concerns Plasmodium berghei. Kind of data set: Antimalarial activity against Plasmodium berghei infected in Swiss Webster mouse assessed as mouse survival rate at 3 mg/kg administered once daily via oral gavage for 4 consecutive days beginning 1 hr after infection measured on day 4 post infection relative to control. Format: functional. The gist of the method:
(§1)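 P. berghei-infected erythrocytes taken from a previously infected mouse were injected intraperitoneally. Oral dosing, once daily for 4 consecutive days, began 1 h after infection, in polyethylene glycol 300/propylene glycol/water (55/25/20 by weight). Chloroquine at 30 mg/kg was the positive control, with a vehicle-only group. Percent survival was recorded daily from day 4 to day 20.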

Data set [2] concerns Plasmodium berghei. The data set can be described thus: Antimalarial activity against Plasmodium berghei infected in Swiss Webster mouse assessed as mouse survival rate at 3 mg/kg administered once daily via oral gavage for 4 consecutive days beginning 1 hr after infection measured on day 6 post infection relative to control. Format: functional. The gist of the method:
as §1

In data set [3] the test system is Plasmodium berghei. Kind of data set: Antimalarial activity against Plasmodium berghei infected in Swiss Webster mouse assessed as mouse survival rate at 0.3 mg/kg administered once daily via oral gavage for 4 consecutive days beginning 1 hr after infection measured on day 7 post infection relative to control. Format: functional. The gist of the method: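 Mice given an intraperitoneal injection of P. berghei-infected erythrocytes taken from a previously infected animal. Oral dosing once daily for 4 consecutive days, starting 1 h after infection. Vehicle: polyethylene glycol 300/propylene glycol/water (weight ratio 55/25/20). Percent survival recorded daily from day 4 to day 20. Chloroquine 30 mg/kg and vehicle-only groups served as controls.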

Data set [4] has as its system Plasmodium berghei. Kind of data set: Antimalarial activity against Plasmodium berghei infected in Swiss Webster mouse assessed as mouse survival rate at 3 mg/kg administered once daily via oral gavage for 4 consecutive days beginning 1 hr after infection measured on day 8 post infection relative to control. The data set is classed as functional. The gist of the method:
as §1

The subject of data set [5] is Lymphocyte. Kind of data set: Genotoxicity in human lymphocytes at 0.5 to 355 ug/mL after 3 to 28 hrs in absence of rat liver S9 fraction by micronucleus assay. The data set is classed as toxicity, cell-based.
The subject of data set [6] is Plasmodium berghei. The data set can be described thus: Antimalarial activity against Plasmodium berghei infected in Swiss Webster mouse assessed as mouse survival rate at 200 mg/kg administered once daily via oral gavage for 4 consecutive days beginning 1 hr after infection measured on day 16 post infection relative to control. The data set is classed as functional. The gist of the method: as §1

In data set [7] the test system is Plasmodium berghei. The data set can be described thus: Antimalarial activity against Plasmodium berghei infected in Swiss Webster mouse assessed as mouse survival rate at 3.7 mg/kg administered once daily via oral gavage for 4 consecutive days beginning 1 hr after infection measured on day 8 post infection relative to control. Format: functional. The gist of the method: as §1

Data set [8] concerns Salmonella typhimurium. Kind of data set: Genotoxicity in Salmonella typhimurium TA1535 assessed as number of revertants per plate at 5000 ug/plate in presence of rat liver S9 fraction by Ames test (reference value: 10). To be noted: salmonella enterica subsp. enterica serovar typhimurium. The data set is classed as toxicity. (In general: In the Ames test, an excess of revertant colonies over the control signals mutagenicity.)

The test system of data set [9] is Salmonella typhimurium. The data set can be described thus: Genotoxicity in Salmonella typhimurium TA100 assessed as number of revertants per plate at 500 ug/plate in absence of rat liver S9 fraction by Ames test (reference value: 154 +/- 9). The data set is classed as toxicity. To be noted: salmonella enterica subsp. enterica serovar typhimurium.
Data set [10] relates to Salmonella typhimurium. The data set can be described thus: Genotoxicity in Salmonella typhimurium TA98 assessed as number of revertants per plate at 1500 ug/plate in presence of rat liver S9 fraction by Ames test (reference value: 19 +/- 8). Format: toxicity. To be noted: salmonella enterica subsp. enterica serovar typhimurium.
A short description of data set [11]: Volume of distribution at steady state in Beagle dog at 5 mg/kg, iv by HPLC/MS analysis. The data set is classed as ADME, organism-based, Canis lupus familiaris. To be noted: in vivo, read-out: Vdss.
Data set [12] deals with Escherichia coli. Kind of data set: Genotoxicity in Escherichia coli WP2uvrA assessed as number of revertants per plate at 15 ug/plate in absence of rat liver S9 fraction by Ames test (reference value: 45 +/- 9). Format: toxicity.
The test system of data set [13] is Salmonella typhimurium. Kind of data set: Genotoxicity in Salmonella typhimurium TA1537 assessed as number of revertants per plate at 1.5 ug/plate in presence of rat liver S9 fraction by Ames test (reference value: 11 +/- 4). The data set is classed as toxicity. To be noted: salmonella enterica subsp. enterica serovar typhimurium.
Data set [14] relates to Lymphocyte. Kind of data set: Genotoxicity in human lymphocytes assessed as increase in frequency of micronucleated cells at 80 ug/mL after 28 hrs in absence of rat liver S9 fraction by micronucleus assay (reference value: 0.74%). Format: toxicity, cell-based.
The subject of data set [15] is Lymphocyte. The data set can be described thus: Genotoxicity in human lymphocytes assessed as increase in frequency of micronucleated cells at 80 ug/mL after 3 hrs in absence of rat liver S9 fraction by micronucleus assay (reference value: 0.99%). The data set is classed as toxicity, cell-based.
Data set [16] in a line: Terminal half life in Sprague-Dawley rat at 5 mg/kg, iv by HPLC/MS analysis. To be noted: in vivo, read-out: beta t1/2 (converted). Format: ADME, organism-based.
For data set [17], the system named is Salmonella typhimurium. Kind of data set: Genotoxicity in Salmonella typhimurium TA1537 assessed as number of revertants per plate at 1.5 ug/plate in absence of rat liver S9 fraction by Ames test (reference value: 19 +/- 9). The data set is classed as toxicity. To be noted: salmonella enterica subsp. enterica serovar typhimurium.
In data set [18] the test system is Salmonella typhimurium. The data set can be described thus: Genotoxicity in Salmonella typhimurium TA100 assessed as number of revertants per plate at 1500 ug/plate in absence of rat liver S9 fraction by Ames test (reference value: 154 +/- 9). Format: toxicity. To be noted: salmonella enterica subsp. enterica serovar typhimurium.
Data set [19] deals with Salmonella typhimurium. The data set can be described thus: Genotoxicity in Salmonella typhimurium TA1535 assessed as number of revertants per plate at 150 ug/plate in absence of rat liver S9 fraction by Ames test (reference value: 10 +/- 3). Format: toxicity. To be noted: salmonella enterica subsp. enterica serovar typhimurium.
Data set [20] concerns Salmonella typhimurium. Kind of data set: Genotoxicity in Salmonella typhimurium TA1537 assessed as number of revertants per plate at 150 ug/plate in presence of rat liver S9 fraction by Ames test (reference value: 11 +/- 4). Format: toxicity. To be noted: salmonella enterica subsp. enterica serovar typhimurium.
Data set [21] concerns Salmonella typhimurium. Kind of data set: Genotoxicity in Salmonella typhimurium TA1537 assessed as number of revertants per plate at 1500 ug/plate in presence of rat liver S9 fraction by Ames test (reference value: 11 +/- 4). The data set is classed as toxicity. To be noted: salmonella enterica subsp. enterica serovar typhimurium.
The test system of data set [22] is Plasmodium falciparum. The data set can be described thus: Antimalarial activity against Plasmodium falciparum Dd2 infected in human erythrocytes assessed as reduction in [3H]-hypoxanthine incorporation preincubated for 24 hrs followed by [3H]-hypoxanthine addition measured after 24 hrs by scintillation counting method. The data set is classed as functional, cell-based.

A short description of data set [23]: AUC in rat at 2000 mg/kg administered via oral gavage. The data set is classed as ADME, organism-based. To be noted: in vivo.
Data set [24] deals with Escherichia coli. The data set can be described thus: Genotoxicity in Escherichia coli WP2uvrA assessed as number of revertants per plate at 5000 ug/plate in presence of rat liver S9 fraction by Ames test (reference value: 42 +/- 6). Format: toxicity.
The subject of data set [25] is Escherichia coli. Kind of data set: Genotoxicity in Escherichia coli WP2uvrA assessed as number of revertants per plate at 5000 ug/plate in absence of rat liver S9 fraction by Ames test (reference value: 45 +/- 9). Format: toxicity.
For data set [26], the system named is Salmonella typhimurium. The data set can be described thus: Genotoxicity in Salmonella typhimurium TA1535 assessed as number of revertants per plate at 1500 ug/plate in presence of rat liver S9 fraction by Ames test (reference value: 10). Format: toxicity. To be noted: salmonella enterica subsp. enterica serovar typhimurium.
For data set [27], the system named is Salmonella typhimurium. Kind of data set: Genotoxicity in Salmonella typhimurium TA100 assessed as number of revertants per plate at 1.5 ug/plate in absence of rat liver S9 fraction by Ames test (reference value: 154 +/- 9). To be noted: salmonella enterica subsp. enterica serovar typhimurium. The data set is classed as toxicity.
For data set [28], the system named is Plasmodium falciparum. Kind of data set: Antimalarial activity against intraerythrocytic stage of Plasmodium falciparum assessed as parasite reduction ratio at 30 times IC50 preincubated for 24 hrs followed by [3H]-hypoxanthine addition measured after 24 hrs by scintillation counting method. The data set is classed as functional. The gist of the method: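 In vitro P. falciparum parasite reduction ratio assay run at 10×, 30× and 100× IC50. Derived parameters: lag phase (time to maximal killing), PRR (parasites killed per life cycle) and PCT99.9% (time to clear 99.9% of the initial parasite population).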

Data set [29] has as its system Salmonella typhimurium. The data set can be described thus: Genotoxicity in Salmonella typhimurium TA1535 assessed as number of revertants per plate at 50 ug/plate in absence of rat liver S9 fraction by Ames test (reference value: 10 +/- 3). The data set is classed as toxicity. To be noted: salmonella enterica subsp. enterica serovar typhimurium.

Turning to `Cc1c(Oc2cnc(C(=O)NC(C)CO)cn2)ccc2c1B(O)OC2` (centres undefined), the survival at 3 mg/kg in data set [1] is 100%; in data set [2], 60%; in [4], 0%. Further, the survival at 0.3 mg/kg in [3] was determined as 20%.

For `Cc1c(Oc2cnc(C(=O)NCCO)cn2)ccc2c1B(O)OC2`, in data set [5], the Activity result is recorded as “Non-Toxic”.

In the case of `CCCC1(O)CN(C(=O)c2cnc(Oc3ccc4c(c3C)B(O)OC4)cn2)C1`, the survival at 200 mg/kg in data set [6] was found to be 100%.

The term IC50 denotes the point on the concentration scale where inhibition reaches its midpoint. The AUC is the area under the concentration-time curve, a measure of exposure. The low end stands for less exposure, the high end for more exposure. Consider `Cc1c(Oc2cnc(C(=O)N3CC(C)(O)C3)cn2)ccc2c1B(O)OC2`, for which the survival at 3.7 mg/kg in [7] was determined as 0%. Further, the Activity is recorded as 6 in data set [8]; 155 in data set [9]; 15 in data set [10]; 41 in data set [12]; 12 in data set [13]; 1.28% in data set [14]. Moreover, the Activity came to 0.81% in [15]; 15 in data set [17]; 133 in data set [18]; 8 in [19]; 12 in [20]; 8 in data set [21]. In addition, the Activity in [24] was 34; in data set [25], 43; in data set [26], 10; in data set [27], 144; in data set [29], 8. Besides, the Vd in [11] was 0.29 L/kg. In [16], the half-life is 4.6 h. Moreover, the concentration for half-maximal inhibition (IC50) in [22] is 53 nM. The compound also registered an AUC in data set [23] of 742 µg·h/mL. Also, the “log(ratio)” value in [28] was 4.9.
